We go through 12 compounds from ChEMBL document CHEMBL4196069 (Eur J Med Chem, 2018).

One data set has as its system HL-60. As to the kind of experiment: Antiproliferative activity against human HL60 cells after 72 hrs by MTT assay. The class given is functional, cell-based. The conditions noted are these: HL-60, 72 h. The method in brief: (§1)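 Cells pre-incubated 24 h at 37 °C in humidified 5% CO2, then exposed to compounds for 72 h. MTT (5 mg/mL) was added for 4 h, formazan was dissolved in DMSO, and OD was read at 570 nm. Vehicle control was 0.1% DMSO. IC50 was calculated from inhibition ratios as the mean ± SD of three independent experiments.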
For orientation: Formazan colour is commonly taken as a measure of viable cells.

The next data set deals with PC-3. As to the kind of experiment: Antiproliferative activity against human PC3 cells after 72 hrs by MTT assay. The conditions noted are these: PC-3, 72 h. The class given is functional, cell-based. The method in brief:
as §1

Another data set concerns Bel-7402. The data set can be described thus: Antiproliferative activity against human Bel7402 cells after 72 hrs by MTT assay. The class given is functional, cell-based. The conditions noted are these: Bel-7402, 72 h. The essentials:
as §1

The next data set deals with Bel7402/5-FU. As to the kind of experiment: Antiproliferative activity against human Bel7402/5-FU cells after 72 hrs by MTT assay. The class given is functional, cell-based. The method in brief:
as §1

The subject of another data set is L02. As to the kind of experiment: Antiproliferative activity against human LO2 cells after 72 hrs by MTT assay. The class given is cell-based. The conditions noted are these: L02, 72 h. The method in brief: as §1
A short description of data set [1]: Selectivity index, ratio of IC50 for human LO2 cells to IC50 for human Bel7402 cells. The class given is toxicity. The conditions noted are these: LO2 cells versus Bel7402 cells, read-out: Ratio IC50. The method in brief: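 Selectivity index = IC50(L-O2)/IC50(Bel-7402), both IC50s from the 72 h MTT assay (mean of three independent experiments).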

Usually IC50 stands for the concentration needed to halve the response being measured. Read a high IC50 as weaker potency. In the case of `C[C@H]1CCC/C=C/[C@@H]2C[C@H](OC(=O)c3ccc(N(CCCl)CCCl)cc3)C[C@H]2[C@H](O)/C=C/C(=O)O1`, the IC50 in the data set with HL-60 is 8.25 µM; in the data set on PC-3 it was 10.6 µM; in the data set with Bel-7402 it was 1.45 µM; in the data set on Bel7402/5-FU, 4.05 µM; with L02, 9.51 µM. In data set [1], the selectivity ratio came to 6.6.

In the case of `C[C@H]1CCC/C=C/[C@@H]2C[C@H](OC(=O)CCCc3ccc(N(CCCl)CCCl)cc3)C[C@H]2[C@H](OC(=O)CCCc2ccc(N(CCCl)CCCl)cc2)/C=C/C(=O)O1`, the IC50 in the data set on HL-60 was determined as 67.4 µM; with PC-3, 20.4 µM; in the data set on Bel-7402, 7.25 µM; with Bel7402/5-FU, 15.6 µM; in the data set on L02, 19.5 µM. Also, the selectivity ratio in data set [1] is 2.7.

`COC(=O)[C@H](Cc1ccc(N(CCCl)CCCl)cc1)NC(=O)CCC(=O)O`: the IC50 with HL-60 is 6.02 µM; in the data set with PC-3, above 80 µM; with Bel-7402, 23.9 µM; in the data set with Bel7402/5-FU, above 80 µM; in the data set with L02, 32.9 µM. For the same compound, in data set [1], the selectivity ratio stood at 1.37.

Turning to `C[C@H]1CCC/C=C/[C@@H]2C[C@H](OC(=O)CCCc3ccc(N(CCCl)CCCl)cc3)C[C@H]2[C@H](O)/C=C/C(=O)O1`, the IC50 with HL-60 was found to be 34.7 µM; in the data set with PC-3, 6.84 µM; in the data set on Bel-7402, 4.86 µM; in the data set with Bel7402/5-FU it was 13.8 µM; in the data set with L02, 15.5 µM. The selectivity ratio in data set [1] stood at 3.2.

In the case of `COC(=O)[C@H](Cc1ccc(N(CCCl)CCCl)cc1)NC(=O)CCC(=O)O[C@@H]1C[C@H]2[C@H](O)/C=C/C(=O)O[C@@H](C)CCC/C=C/[C@@H]2C1`, the IC50 turned out to be 14.4 µM with HL-60; 17.6 µM in the data set on PC-3; 1.49 µM with Bel-7402; 3.05 µM with Bel7402/5-FU; 4.57 µM in the data set with L02. Besides, the selectivity ratio in data set [1] stood at 3.1.

On to `O=C(O)CCCc1ccc(N(CCCl)CCCl)cc1` [CHLORAMBUCIL], for which the IC50 was 11.6 µM with HL-60; 40.4 µM in the data set on PC-3; above 80 µM in the data set with Bel-7402; above 80 µM in the data set on Bel7402/5-FU; above 80 µM in the data set with L02.

As to `C[C@H]1CCC/C=C/[C@@H]2C[C@H](O)C[C@H]2[C@H](OC(=O)CCCc2ccc(N(CCCl)CCCl)cc2)/C=C/C(=O)O1`, the IC50 in the data set on HL-60 was determined as 12.6 µM; in the data set on PC-3, 1.37 µM; in the data set with Bel-7402, 1.93 µM; with Bel7402/5-FU, 8.35 µM; in the data set on L02, 29.6 µM. Also, the selectivity ratio in data set [1] stood at 15.3.

As to `C[C@H]1CCC/C=C/[C@@H]2C[C@H](OC(=O)c3ccc(N(CCCl)CCCl)cc3)C[C@H]2[C@H](OC(=O)c2ccc(N(CCCl)CCCl)cc2)/C=C/C(=O)O1`, the IC50 in the data set on HL-60 is 9.31 µM; in the data set on PC-3, 18.5 µM; in the data set on Bel-7402, 6.3 µM; in the data set with Bel7402/5-FU, 15.3 µM; in the data set with L02, 17.3 µM. Also, the selectivity ratio in data set [1] came out at 2.7.

Regarding `O=c1[nH]cc(F)c(=O)[nH]1` [FLUOROURACIL], the IC50 is 2.37 µM in the data set on HL-60, 23.9 µM with PC-3, 18.5 µM in the data set on Bel-7402 and above 80 µM in the data set with Bel7402/5-FU.

Consider `COC(=O)[C@H](Cc1ccc(N(CCCl)CCCl)cc1)NC(=O)CCC(=O)O[C@@H]1C[C@@H]2[C@H](/C=C/CCC[C@H](C)OC(=O)/C=C/[C@H]2OC(=O)CCC(=O)N[C@@H](Cc2ccc(N(CCCl)CCCl)cc2)C(=O)OC)C1`, for which the IC50 worked out at 9.37 µM in the data set with HL-60; 32.5 µM with PC-3; 4.85 µM in the data set on Bel-7402; 7.47 µM in the data set on Bel7402/5-FU; 29.9 µM in the data set with L02. Moreover, in data set [1], the selectivity ratio was determined as 6.2.

`COC(=O)[C@H](Cc1ccc(N(CCCl)CCCl)cc1)NC(=O)CCC(=O)O[C@@H]1/C=C/C(=O)O[C@@H](C)CCC/C=C/[C@@H]2C[C@H](O)C[C@H]21`: the IC50 with HL-60 came to 1.52 µM; with PC-3, 14.5 µM; in the data set with Bel-7402 it was 1.37 µM; in the data set on Bel7402/5-FU, 4.6 µM; in the data set with L02, 5.16 µM. For the same compound, the selectivity ratio in data set [1] was 3.8.

Take `C[C@H]1CCC/C=C/[C@@H]2C[C@H](O)C[C@H]2[C@H](O)/C=C/C(=O)O1` [BREFELDIN A]: the IC50 with HL-60 is 0.025 µM; in the data set on Bel-7402 it was 0.024 µM; in the data set with Bel7402/5-FU, 0.82 µM; with L02, below 0.001 µM.
